# Test results published in ChEMBL document CHEMBL3407460, “Synthesis of novel thiazole-based 8,9-dihydro-7H-pyrimido[4,5-b][1,4]diazepines as potential antitumor and antifungal agents” (2015).
# Legend:
# Type in all cases: functional
# Cryptococcus neoformans [1] = assay: Antifungal activity against Cryptococcus neoformans IM 972751 clinical isolate after 48 hrs by broth microdilution method; conditions: IM 972751, 48 h; for MIC: read-out: MIC100
# Outline: (§1)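 Clinical isolates from the Malbrán Institute were grown on Sabouraud-chloramphenicol agar for 48 h at 30 °C, kept on Sabouraud-dextrose agar and subcultured every 15 days. M27-A3 RPMI-1640 microdilution used 1–5 × 10^3 CFU/mL, 48 h at 30 °C, OD405 read, triplicate. Endpoints MIC100, MIC80 and MIC50 were taken from % inhibition dose-response curves.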
# Cryptococcus neoformans [2] = assay: Antifungal activity against Cryptococcus neoformans IM 961951 clinical isolate after 48 hrs by broth microdilution method; conditions: IM 961951, 48 h; for MIC: read-out: MIC100; outline: as §1
# Cryptococcus neoformans [3] = assay: Antifungal activity against Cryptococcus neoformans IM 983036 clinical isolate after 48 hrs by broth microdilution method; conditions: IM 983036, 48 h; for MIC: read-out: MIC100; outline: as §1
# Cryptococcus neoformans [4] = assay: Antifungal activity against Cryptococcus neoformans IM 983040 clinical isolate after 48 hrs by broth microdilution method; conditions: IM 983040, 48 h; for MIC: read-out: MIC100; outline: as §1
# Cryptococcus neoformans [5] = assay: Antifungal activity against Cryptococcus neoformans IM 972724 clinical isolate after 48 hrs by broth microdilution method; conditions: IM 972724, 48 h; for MIC: read-out: MIC100; outline: as §1
# Cryptococcus neoformans [6] = assay: Antifungal activity against Cryptococcus neoformans IM 031631 clinical isolate after 48 hrs by broth microdilution method; conditions: IM 031631, 48 h; for MIC: read-out: MIC100; outline: as §1
# Cryptococcus neoformans [7] = assay: Antifungal activity against Cryptococcus neoformans ATCC 32264 after 48 hrs by broth microdilution method; conditions: ATCC 32264, 48 h; for MIC: read-out: MIC100
# Cryptococcus neoformans [8] = assay: Antifungal activity against Cryptococcus neoformans IM 042074 clinical isolate after 48 hrs by broth microdilution method; conditions: IM 042074, 48 h; for MIC: read-out: MIC100; outline: as §1
# Cryptococcus neoformans [9] = assay: Antifungal activity against Cryptococcus neoformans ATCC 32264 assessed as growth inhibition at 31.25 ug/ml after 48 hrs by broth microdilution method; conditions: ATCC 32264, 48 h
# Outline: (§2)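 CLSI M27-A3 broth microdilution in RPMI-1640. Compound stocks were made in DMSO (final at most 1%) and tested at final levels of 250 to 0.98. Inoculum was 1–5 × 10^3 CFU/mL, incubated 48 h at 30 °C in a moist, dark chamber. Growth and sterility control wells were included.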
# Cryptococcus neoformans [10] = assay: Antifungal activity against Cryptococcus neoformans ATCC 32264 assessed as growth inhibition at 7.81 ug/ml after 48 hrs by broth microdilution method; conditions: ATCC 32264, 48 h; outline: as §2
# Cryptococcus neoformans [11] = assay: Antifungal activity against Cryptococcus neoformans ATCC 32264 assessed as growth inhibition at 15.62 ug/ml after 48 hrs by broth microdilution method; conditions: ATCC 32264, 48 h; outline: as §2
# Candida albicans [12] = assay: Antifungal activity against Candida albicans ATCC 10231 assessed as growth inhibition at 15.62 ug/ml after 48 hrs by broth microdilution method; conditions: ATCC 10231, 48 h; outline: as §2
# Candida albicans [13] = assay: Antifungal activity against Candida albicans ATCC 10231 assessed as growth inhibition at 31.25 ug/ml after 48 hrs by broth microdilution method; conditions: ATCC 10231, 48 h; outline: as §2
# Cryptococcus neoformans [14] = assay: Antifungal activity against Cryptococcus neoformans ATCC 32264 assessed as growth inhibition at 250 ug/ml after 48 hrs by broth microdilution method; conditions: ATCC 32264, 48 h; outline: as §2
# Candida albicans [15] = assay: Antifungal activity against Candida albicans ATCC 10231 assessed as growth inhibition at 3.9 ug/ml after 48 hrs by broth microdilution method; conditions: ATCC 10231, 48 h; outline: as §2
# Candida albicans [16] = assay: Antifungal activity against Candida albicans ATCC 10231 assessed as growth inhibition at 7.81 ug/ml after 48 hrs by broth microdilution method; conditions: ATCC 10231, 48 h; outline: as §2
# Candida albicans [17] = assay: Antifungal activity against Candida albicans ATCC 10231 assessed as growth inhibition at 125 ug/ml after 48 hrs by broth microdilution method; conditions: ATCC 10231, 48 h; outline: as §2
# Cryptococcus neoformans [18] = assay: Antifungal activity against Cryptococcus neoformans ATCC 32264 assessed as growth inhibition at 62.5 ug/ml after 48 hrs by broth microdilution method; conditions: ATCC 32264, 48 h; outline: as §2
# Candida albicans [19] = assay: Antifungal activity against Candida albicans ATCC 10231 assessed as growth inhibition at 250 ug/ml after 48 hrs by broth microdilution method; conditions: ATCC 10231, 48 h; outline: as §2
# Cryptococcus neoformans [20] = assay: Antifungal activity against Cryptococcus neoformans ATCC 32264 assessed as growth inhibition at 125 ug/ml after 48 hrs by broth microdilution method; conditions: ATCC 32264, 48 h; outline: as §2
# Candida albicans [21] = assay: Antifungal activity against Candida albicans ATCC 10231 assessed as growth inhibition at 62.5 ug/ml after 48 hrs by broth microdilution method; conditions: ATCC 10231, 48 h; outline: as §2
# Cryptococcus neoformans [22] = assay: Antifungal activity against Cryptococcus neoformans ATCC 32264 assessed as growth inhibition at 3.9 ug/ml after 48 hrs by broth microdilution method; conditions: ATCC 32264, 48 h; outline: as §2
# Cryptococcus neoformans [23] = assay: Antifungal activity against Cryptococcus neoformans IM 052470 clinical isolate after 48 hrs by broth microdilution method; conditions: IM 052470, 48 h
# Outline: (§3)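 Clinical isolates from the Malbrán Institute were grown on Sabouraud-chloramphenicol agar for 48 h at 30 °C, kept on Sabouraud-dextrose agar and subcultured every 15 days. Endpoints MIC100, MIC80 and MIC50 were taken from % inhibition dose-response curves.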
# Cryptococcus neoformans [24] = assay: Antifungal activity against Cryptococcus neoformans IM 00319 clinical isolate after 48 hrs by broth microdilution method; conditions: IM 00319, 48 h; outline: as §3
# Cryptococcus neoformans [25] = assay: Antifungal activity against Cryptococcus neoformans IM 031706 clinical isolate after 48 hrs by broth microdilution method; conditions: IM 031706, 48 h; outline: as §3
smiles,measurement,setting,value
C[C@@H]1[C@H](O)[C@@H](C)/C=C/C=C/C=C/C=C/C=C/C=C/C=C/[C@H](O[C@@H]2O[C@H](C)[C@@H](O)[C@H](N)[C@@H]2O)C[C@@H]2O[C@](O)(C[C@@H](O)C[C@@H](O)[C@H](O)CC[C@@H](O)C[C@@H](O)CC(=O)O[C@H]1C)C[C@H](O)[C@H]2C(=O)O [AMPHOTERICIN B],MIC,Cryptococcus neoformans [1],1 µg/mL
same,MIC,Cryptococcus neoformans [2],1 µg/mL
same,MIC,Cryptococcus neoformans [3],0.25 µg/mL
same,MIC,Cryptococcus neoformans [4],0.25 µg/mL
same,MIC,Cryptococcus neoformans [5],0.25 µg/mL
same,MIC,Cryptococcus neoformans [6],0.12 µg/mL
same,MIC,Cryptococcus neoformans [7],0.12 µg/mL
same,MIC,Cryptococcus neoformans [8],0.12 µg/mL
COc1ccc(C2=Nc3c(N)nc(N)nc3NC(c3sc(Cl)nc3Cl)C2)cc1 (centres undefined),inhibition at 31.25 µg/mL,Cryptococcus neoformans [9],13.2%
same,inhibition at 7.81 µg/mL,Cryptococcus neoformans [10],6.04%
same,inhibition at 15.62 µg/mL,Cryptococcus neoformans [11],7.79%
same,inhibition at 15.62 µg/mL,Candida albicans [12],15.7%
same,inhibition at 31.25 µg/mL,Candida albicans [13],21.2%
same,inhibition at 250 µg/mL,Cryptococcus neoformans [14],77.1%
same,inhibition at 3.9 µg/mL,Candida albicans [15],10.4%
same,inhibition at 7.81 µg/mL,Candida albicans [16],12.4%
same,inhibition at 125 µg/mL,Candida albicans [17],54.6%
same,inhibition at 62.5 µg/mL,Cryptococcus neoformans [18],23.1%
same,inhibition at 250 µg/mL,Candida albicans [19],62.6%
same,inhibition at 125 µg/mL,Cryptococcus neoformans [20],46.9%
same,inhibition at 62.5 µg/mL,Candida albicans [21],23.2%
same,inhibition at 3.9 µg/mL,Cryptococcus neoformans [22],0%
Nc1nc(N)c2c(n1)NC(c1sc(Cl)nc1Cl)CC(c1ccccc1)=N2 (centres undefined),inhibition at 31.25 µg/mL,Cryptococcus neoformans [9],7%
same,MFC,Cryptococcus neoformans [1],62.5 µg/mL
same,MIC50,Cryptococcus neoformans [1],31.2 µg/mL
same,MIC80,Cryptococcus neoformans [1],31.2 µg/mL
same,MIC,Cryptococcus neoformans [1],62.5 µg/mL
same,inhibition at 7.81 µg/mL,Cryptococcus neoformans [10],0%
same,MFC,Cryptococcus neoformans [2],31.2 µg/mL
same,MIC50,Cryptococcus neoformans [2],15.6 µg/mL
same,MIC80,Cryptococcus neoformans [2],31.2 µg/mL
same,MIC,Cryptococcus neoformans [2],31.2 µg/mL
same,MFC,Cryptococcus neoformans [3],31.2 µg/mL
same,MIC50,Cryptococcus neoformans [3],15.6 µg/mL
same,MIC80,Cryptococcus neoformans [3],31.2 µg/mL
same,MIC,Cryptococcus neoformans [3],31.2 µg/mL
same,MFC,Cryptococcus neoformans [23],62.5 µg/mL
same,MIC50,Cryptococcus neoformans [23],7.8 µg/mL
same,MIC80,Cryptococcus neoformans [23],31.2 µg/mL
same,MIC,Cryptococcus neoformans [23]; read-out: MIC100,62.5 µg/mL
same,inhibition at 15.62 µg/mL,Cryptococcus neoformans [11],2.53%
same,MFC,Cryptococcus neoformans [24],62.5 µg/mL
same,MIC50,Cryptococcus neoformans [24],31.2 µg/mL
same,MIC80,Cryptococcus neoformans [24],31.2 µg/mL
same,MIC,Cryptococcus neoformans [24]; read-out: MIC100,62.5 µg/mL
same,inhibition at 15.62 µg/mL,Candida albicans [12],62%
same,inhibition at 31.25 µg/mL,Candida albicans [13],100%
same,inhibition at 250 µg/mL,Cryptococcus neoformans [14],100%
same,inhibition at 3.9 µg/mL,Candida albicans [15],4.92%
same,MFC,Cryptococcus neoformans [4],62.5 µg/mL
same,MIC50,Cryptococcus neoformans [4],7.8 µg/mL
same,MIC80,Cryptococcus neoformans [4],31.2 µg/mL
same,MIC,Cryptococcus neoformans [4],31.2 µg/mL
same,MFC,Cryptococcus neoformans [5],31.2 µg/mL
same,MIC50,Cryptococcus neoformans [5],15.6 µg/mL
same,MIC80,Cryptococcus neoformans [5],31.2 µg/mL
same,MIC,Cryptococcus neoformans [5],31.2 µg/mL
same,inhibition at 7.81 µg/mL,Candida albicans [16],21.5%
same,inhibition at 125 µg/mL,Candida albicans [17],100%
same,MFC,Cryptococcus neoformans [6],62.5 µg/mL
same,MIC50,Cryptococcus neoformans [6],31.2 µg/mL
same,MIC80,Cryptococcus neoformans [6],31.2 µg/mL
same,MIC,Cryptococcus neoformans [6],62.5 µg/mL
same,MFC,Cryptococcus neoformans [7],31.2 µg/mL
same,MIC50,Cryptococcus neoformans [7],15.6 µg/mL
same,MIC80,Cryptococcus neoformans [7],31.2 µg/mL
same,MIC,Cryptococcus neoformans [7],31.2 µg/mL
same,MFC,Cryptococcus neoformans [25],62.5 µg/mL
same,MIC50,Cryptococcus neoformans [25],31.2 µg/mL
same,MIC80,Cryptococcus neoformans [25],31.2 µg/mL
same,MIC,Cryptococcus neoformans [25]; read-out: MIC100,62.5 µg/mL
same,inhibition at 62.5 µg/mL,Cryptococcus neoformans [18],21.8%
same,inhibition at 250 µg/mL,Candida albicans [19],100%
same,MFC,Cryptococcus neoformans [8],62.5 µg/mL
same,MIC50,Cryptococcus neoformans [8],15.6 µg/mL
same,MIC80,Cryptococcus neoformans [8],31.2 µg/mL
same,MIC,Cryptococcus neoformans [8],31.2 µg/mL
same,inhibition at 125 µg/mL,Cryptococcus neoformans [20],74.3%
same,inhibition at 62.5 µg/mL,Candida albicans [21],100%
same,inhibition at 3.9 µg/mL,Cryptococcus neoformans [22],0%
Nc1nc(N)c2c(n1)NC(c1sc(Cl)nc1Cl)CC(c1ccc(F)cc1)=N2 (centres undefined),inhibition at 31.25 µg/mL,Cryptococcus neoformans [9],11%
same,inhibition at 7.81 µg/mL,Cryptococcus neoformans [10],5.01%
same,inhibition at 15.62 µg/mL,Cryptococcus neoformans [11],7.17%
same,inhibition at 15.62 µg/mL,Candida albicans [12],17.9%
same,inhibition at 31.25 µg/mL,Candida albicans [13],21.3%
same,inhibition at 250 µg/mL,Cryptococcus neoformans [14],25.5%
same,inhibition at 3.9 µg/mL,Candida albicans [15],0%
same,inhibition at 7.81 µg/mL,Candida albicans [16],0%
same,inhibition at 125 µg/mL,Candida albicans [17],51.7%
same,inhibition at 62.5 µg/mL,Cryptococcus neoformans [18],12.8%
same,inhibition at 250 µg/mL,Candida albicans [19],59.9%
same,inhibition at 125 µg/mL,Cryptococcus neoformans [20],24.6%
same,inhibition at 62.5 µg/mL,Candida albicans [21],43.3%
same,inhibition at 3.9 µg/mL,Cryptococcus neoformans [22],3.83%
